The structures appear in SMILES notation.

This data set can be described thus: Toxicity liver stage against HepG2, at 10uM. The class given is cell-based. Further details: test concentration 10 uM, cell line HepG2-A16-CD81EGFP. To be noted: human, HepG2-A16-CD81EGFP cells; read-out: INHIBITION
A digest of the protocol: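 Uninfected HepG2-A16-CD81EGFP cells, 3 × 10^3 per well, 1536-well, plated on prespotted compound at 10 μM final, parasite-free screening media added to match infected plates; puromycin 10 μM positive, DMSO 0.5% negative; run in parallel with 48 h PbLuc assay at 37 °C, 5% CO2; viability by CellTiter-Glo luminescence, normalized to controls.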
Consider `Fc1ccc2[nH]c(CO[C@H]3CN(CC4CC4)C[C@H]3F)nc2c1`, for which the cytotoxicity at 10 µM is -2.74%.
In the case of `COCC(O)CN1CCC(=O)N(Cc2ccccc2)Cc2ccccc21` (configuration not stated) it was 1.19%; in that of `COCCn1ccc2c(C(=O)NC(C)C)cccc21`, 3.46%; in that of `COCCn1/c(=N/C(=O)C(C)C)sc2cc(Cl)ccc21`, -5.26%.
In the case of `CCOCCSc1nnc(-c2cn(CC)nc2OCC)n1C` it was -3.81%; in that of `O=S(=O)(NCCNc1ccc(-n2cccc2)nn1)c1cccs1`, -12.3%; in that of `CC(C)NC(=O)N1CCN(C(=O)C2CCOCC2)CC2(CNC(=O)C2)C1` (configuration not stated), 0.748%.
In the case of `CS(=O)(=O)N1Cc2nccn2CC(CN2CCCC2=O)C1` (configuration not stated) it was 5.8%; in that of `CN1CC(Oc2ccccc2)=NC(SCC(=O)c2ccccc2)=N1`, -6.17%; in that of `Nc1no[n+]([O-])c1C(=O)NCc1ccccn1`, -2.02%.
As for `CC(OCC1CC1)C(=O)NCCC(=O)Nc1ccccn1` (configuration not stated), the cytotoxicity at 10 µM is -5.72%.
In the case of `CC1COCCN1C(=O)c1ccc(=O)n(Cc2ccccc2)n1` (configuration not stated) it was -1.19%; in that of `CCOc1ccc(NC(=O)NC2CCc3[nH]ncc3C2)cn1` (configuration not stated), 3.95%.
In the case of `Cc1nn(C)c2ncc(C(=O)N3CCNC(=O)C3)cc12` it was -6.62%.
Turning to `CN1CCN(C2CCN(Cc3ccc(Cl)cc3)CC2)C1=O`, the cytotoxicity at 10 µM was determined as 7.9%.
In the case of `Cc1nnc2n1CCN(C(=O)C(C)Oc1ccc(C#N)cc1)C2` (configuration not stated) it was -0.643%; in that of `CC(Cc1ccsc1)NC(=O)c1cc(N2CCNC2=O)ccc1F` (configuration not stated), -4.62%; in that of `COCc1cccc(C(=O)N2CCCC2)c1`, -1.7%.
In the case of `CCN(c1ccc(C(=O)Nc2c(C)nn(C(C)C)c2C)cc1)C(C)C` it was -2.92%; in that of `COc1ccc2c(c1)CCCN(C(C)C(=O)NC(N)=O)C2` (configuration not stated), 8.66%.
In the case of `CCc1n[nH]c(C2CN(CCCOc3cccc(C)c3)CCO2)n1` (configuration not stated) it was -15%; in that of `CN1CC(Nc2nc3c(cnn3-c3ccccc3)c(=O)[nH]2)CCC1=O` (configuration not stated), -2.75%.
As to `NC(=O)C1=NC2=NS(=O)(=O)c3ccccc3N2N1Cc1ccc(Br)cc1`, the cytotoxicity at 10 µM was determined as 8.34%.
In the case of `Clc1cnc(NCc2ccccc2N2CCOCC2)nc1` it was -0.234%; in that of `Cc1cc(C(C)NC(=O)c2ccc(O)nc2)c(C)o1` (configuration not stated), -1.85%; in that of `COc1cc(CNc2cnn(CCN3CCOCC3)c2)cc(OC)c1`, -7.38%.
Under `Cc1noc(C)c1CN(C)C(=O)C1(NS(C)(=O)=O)CCCCC1` stands -11.3%.
In the case of `Cc1nnc(SCCC(=O)N(C)Cc2ccc(F)cc2F)[nH]1` it was 5.21%.
As for `CCc1noc(CNc2cc(F)ccc2OCC2CCCO2)n1` (configuration not stated), the cytotoxicity at 10 µM is -3.27%.
In the case of `CN(Cc1cnn(C)c1)C(=O)NC1CCC(O)CC1` (configuration not stated) it was -14.7%; in that of `O=C(c1ccco1)N1C[C@H]2CN(Cc3cccc(F)c3)C(=O)[C@H]2C1`, -78.2%; in that of `CCc1csc(CNC2CCN(c3ccc(C)cc3)CC2)n1`, -10.8%.
As to `Cc1noc(-c2ccc(N(C)Cc3nccs3)nc2)n1`, the cytotoxicity at 10 µM worked out at 9%.
In the case of `COc1nc2c(cc1C(=O)N1CCCC1c1ccccn1)CCC2` (configuration not stated) it was -5.54%; in that of `CC(C)CCN1CC2(CCN(C(=O)C3(C)CCCCO3)CC2)OC1=O` (configuration not stated), -14.4%; in that of `O=C(c1ccc2c(c1)OCO2)N1CCCC(Nc2ccc(F)cc2)C1` (configuration not stated), -5.05%.
In the case of `COc1ccc(CC2(CO)CCN(c3cc(C#N)ccn3)CC2)cc1` it was 8.86%; in that of `CCNc1ncc(C(=O)NC2CCOCC2)cn1`, 4.37%.
Take `CCCS(=O)(=O)NCc1cccnc1Oc1ccc(C)nc1`: the cytotoxicity at 10 µM was -1.15%.
Under `CC(CO)NCc1csc2c1CCCC2` (configuration not stated) stands -11.3%.
In the case of `Cn1nnnc1SCCNC(=O)c1c[nH]nc1C1CCCCC1` it was -0.863%.
Under `N[C@H]1CN(S(=O)(=O)c2cccnc2)C[C@@H]1C1CC1` stands 7.28%; under `CC1(c2ccccc2)CCC(=O)N(CCCN2CCOCC2)C1` (configuration not stated), -18.1%; under `Cc1cnccc1-n1nc(C(C)C)nc1CCN(C)S(C)(=O)=O`, -4.05%.
As to `COc1cccc(CC2CN(C3CCN(C(C)=O)CC3)CCO2)c1` (configuration not stated), the cytotoxicity at 10 µM is -12.4%.
Under `O=C(CCc1cc2n(n1)CCCN(C(=O)c1cccnc1)C2)NC1CC1` stands -7.38%.
For the compound `Cc1cccc2[nH]c(C3CCN(C(=O)c4ccnn4C)CC3)nc12`, the cytotoxicity at 10 µM was -21.6%.
Under `COc1ccc(-c2ccnc3c2C(=O)CCC3)cc1` stands 6.09%.
On to `COc1c(C2CCCN2C(=O)c2cccc(C)n2)c(C)nn1C` (configuration not stated), for which the cytotoxicity at 10 µM was -7.52%.
Under `Cc1nc(CN(C)C2CCCN(c3ccccc3)C2)no1` (configuration not stated) stands -6.9%; under `CC(Cn1cccn1)NCc1nc(-c2ccsc2)no1` (configuration not stated), -8.42%; under `COc1ccc(C2=CCN(C(=O)C3CCCN(C(C)=O)C3)CC2)cc1` (configuration not stated), -13.4%.
In the case of `CCc1nc(C2CCCN2C(=O)CCc2c(C)noc2Cl)no1` (configuration not stated) it was -7.07%; in that of `O=C(CCc1cccs1)N1CCCC1c1noc(C2CC2)n1` (configuration not stated), -4.87%; in that of `CC(=O)NCCCC(=O)NC(C)c1nnc2n1CCC2` (configuration not stated), -10.3%.
Turning to `CN(C)c1ccc(C(=O)NCc2csc(Br)c2)cn1`, the cytotoxicity at 10 µM was -4.97%.
As to `Cc1nc(CN2CCN(C(=O)c3sccc3C3CC3)CC2)oc1C`, the cytotoxicity at 10 µM is -15.2%.
Under `CCN1CCN(Cc2csc(C(C)C)n2)CC1` stands -5.78%; under `Cc1cc(C(=O)N2CCN(C)CC2)nn1CC(=O)NCc1ccccn1`, -3.58%; under `CC1(C)CN(C(CNC2=NCCN2)c2ccc(Cl)cc2)CCO1` (configuration not stated), 8%.
Under `OC(CNCc1ccccc1C(F)(F)F)c1ccccc1` (configuration not stated) stands -4.63%; under `CN1CCCN(C(=O)c2nc3c(o2)CN(C(=O)c2cccnc2)C3)CC1`, 2.75%; under `COc1ccc(CN2C[C@@H]3CCCO[C@@H]3[C@H](NS(C)(=O)=O)C2)cc1`, -2.83%.
Turning to `Fc1cccc(-c2nnn3c2COC(CNCc2cccs2)C3)c1` (configuration not stated), the cytotoxicity at 10 µM was determined as 1.07%.
Under `c1cnc(NC[C@@H]2CCC[C@@H]3CN(Cc4cc[nH]n4)C[C@@H]32)nc1` stands -13.1%; under `COCC1CN(Cc2ccoc2)Cc2nn(CC3CC3)cc21` (configuration not stated), -2.24%.
Under `Cc1noc(C)c1CN1CCC2(COCc3cnc(N(C)C)nc32)C1` (configuration not stated) stands 9.93%.
In the case of `CN1CCN(C2COC3(CCN(Cc4cccs4)CC3)C2)CC1` (configuration not stated) it was -84.5%; in that of `O=C(COC[C@H]1CC[C@H]2[C@H](CCN2c2ncccn2)O1)N1CCCC1`, -7.41%.
Take `CCOc1ncnc2c1CCN(Cc1csc(C)n1)CC2`: the cytotoxicity at 10 µM was -68.1%.
Under `O=C(Cc1cccs1)N1C[C@@H]2OCCN(CC3CCCO3)[C@@H]2C1` (some centres not stated) stands -11%.
Under `CCN1C[C@@H]2C[C@H](C(=O)Nc3ccccc3)[C@H](C1)O2` stands -76.4%.

Values taken from ChEMBL document CHEMBL4513216, “Probing the Open Global Health Chemical Diversity Library for Multistage-Active Starting Points for Next-Generation Antimalarials” (ACS Infect Dis, 2020).
